# In PubChem BioAssay:
# The source made the active and inactive calls.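 The calls were made as follows, unless noted: active = potentiation averaged over duplicate wells exceeding buffer-only control mean by more than 3 SD; inactive = the rest.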
# Legend:
# [1] = nonspecific flux increase, KCNQ1-free cells – parental CHO cells, counter-screen for KCNQ1 potentiator project (AID 493006;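 active = duplicate-averaged activation above buffer control mean plus 5 SD of those controls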); conditions: parental CHO-K1 cells, FluxOR thallium flux, at 10 µM; hits give high values
# Method in brief: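 Assay system: Untransfected host CHO-K1 cells with FluxOR thallium dye | Probe or stimulus: Potassium/thallium depolarization pulse | Schedule: Overnight 37 °C plating, 90 min RT dye, 20 min compound | Detection: Kinetic thallium-flux fluorescence | Read-out: Max-minus-min fluorescence over baseline, percent of buffer-to-R-L3 span | Benchmarks: Low control buffer, high control R-L3 activator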
# [2] = molecular target: Potassium voltage-gated channel subfamily KQT member 1 (Homo sapiens) (UniProt P51787); assay: enhancement of KCNQ1 channel thallium flux – FluxOR thallium flux, CHO cells, duplicates, confirmation (AID 493007); conditions: KCNQ1 cell line, FluxOR thallium flux fluorescence, at 10 µM; hits give high values, % of reference activator effect, buffer zero;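 as to outcome: cells depolarized by a potassium plus thallium sulfate stimulus after compound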
# Method in brief: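 Material: KCNQ1-expressing CHO cell line; Incubation: FluxOR dye loading 90 min, compound exposure 20 min, room temperature; Detection: FluxOR Tl+ flux fluorescence, 10 s baseline plus 110 s recording; Read-out: percent activation between buffer and R-L3 responses; Control set: buffer-only wells as 0% and R-L3 activator as 100%; Replication: duplicate wells per compound.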
# [3] = molecular target: Potassium voltage-gated channel subfamily KQT member 2 (Rattus norvegicus) (UniProt O88943); assay: KCNQ2 thallium flux enhancement – KCNQ2-CHO-K1 cells, selectivity assay for KCNQ1 potentiator project (AID 493009;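 active = mean duplicate potentiation above the buffer control mean plus 5 SD of buffer wells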;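 also: assay conditions were tuned for KCNQ1 rather than KCNQ2 modulators; signal is max minus min fluorescence divided by baseline after thallium stimulus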); conditions: FluxOR thallium flux fluorescence, at 10 µM; hits give high values, scaled: buffer 0, activator control 100
# [4] = molecular target: Potassium voltage-gated channel subfamily KQT member 1 (Homo sapiens) (UniProt P51787); assay: KCNQ1 activators by electrophysiology – IonWorks patch clamp, KCNQ1-CHO cells, orthogonal assay for KCNQ1 potentiator project, confirmation (AID 493184;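 active = current rise at least 3 SD above the untreated control mean in each of two repeat wells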); conditions: automated patch clamp current, at 10 µM; hits give high values
# Method in brief: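 assay system = KCNQ1-expressing CHO cells | medium = external bath solution at pH 7.4 | probe or stimulus = 2,000 ms depolarization, -90 to +40 mV | compound dosing = 10 µM final, single point | measured by = automated voltage clamp, amphotericin B perforated patch | measure = percent current increase versus pre-compound level | replication = duplicates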
# Potassium voltage-gated channel subfamily KQT member 1 (Homo sapiens), sequence (P51787 whole entry, looked up): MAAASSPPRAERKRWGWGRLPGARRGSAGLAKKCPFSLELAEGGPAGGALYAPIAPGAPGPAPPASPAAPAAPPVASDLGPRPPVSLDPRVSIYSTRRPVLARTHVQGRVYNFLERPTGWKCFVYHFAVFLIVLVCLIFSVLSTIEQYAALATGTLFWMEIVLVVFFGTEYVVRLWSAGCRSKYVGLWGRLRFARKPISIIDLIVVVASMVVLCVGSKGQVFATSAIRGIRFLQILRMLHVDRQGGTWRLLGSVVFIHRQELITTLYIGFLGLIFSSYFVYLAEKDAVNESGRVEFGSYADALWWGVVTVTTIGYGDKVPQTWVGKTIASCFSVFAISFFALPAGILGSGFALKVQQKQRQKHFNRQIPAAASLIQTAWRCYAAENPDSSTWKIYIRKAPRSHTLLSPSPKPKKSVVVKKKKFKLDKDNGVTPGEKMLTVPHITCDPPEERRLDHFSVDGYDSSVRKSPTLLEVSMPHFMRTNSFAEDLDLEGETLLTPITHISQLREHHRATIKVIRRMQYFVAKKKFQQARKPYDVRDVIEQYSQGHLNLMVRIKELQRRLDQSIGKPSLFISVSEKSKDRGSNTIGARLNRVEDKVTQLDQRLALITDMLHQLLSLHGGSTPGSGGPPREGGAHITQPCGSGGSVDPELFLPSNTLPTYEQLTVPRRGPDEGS
# Potassium voltage-gated channel subfamily KQT member 2 (Rattus norvegicus), sequence (O88943 whole entry, looked up): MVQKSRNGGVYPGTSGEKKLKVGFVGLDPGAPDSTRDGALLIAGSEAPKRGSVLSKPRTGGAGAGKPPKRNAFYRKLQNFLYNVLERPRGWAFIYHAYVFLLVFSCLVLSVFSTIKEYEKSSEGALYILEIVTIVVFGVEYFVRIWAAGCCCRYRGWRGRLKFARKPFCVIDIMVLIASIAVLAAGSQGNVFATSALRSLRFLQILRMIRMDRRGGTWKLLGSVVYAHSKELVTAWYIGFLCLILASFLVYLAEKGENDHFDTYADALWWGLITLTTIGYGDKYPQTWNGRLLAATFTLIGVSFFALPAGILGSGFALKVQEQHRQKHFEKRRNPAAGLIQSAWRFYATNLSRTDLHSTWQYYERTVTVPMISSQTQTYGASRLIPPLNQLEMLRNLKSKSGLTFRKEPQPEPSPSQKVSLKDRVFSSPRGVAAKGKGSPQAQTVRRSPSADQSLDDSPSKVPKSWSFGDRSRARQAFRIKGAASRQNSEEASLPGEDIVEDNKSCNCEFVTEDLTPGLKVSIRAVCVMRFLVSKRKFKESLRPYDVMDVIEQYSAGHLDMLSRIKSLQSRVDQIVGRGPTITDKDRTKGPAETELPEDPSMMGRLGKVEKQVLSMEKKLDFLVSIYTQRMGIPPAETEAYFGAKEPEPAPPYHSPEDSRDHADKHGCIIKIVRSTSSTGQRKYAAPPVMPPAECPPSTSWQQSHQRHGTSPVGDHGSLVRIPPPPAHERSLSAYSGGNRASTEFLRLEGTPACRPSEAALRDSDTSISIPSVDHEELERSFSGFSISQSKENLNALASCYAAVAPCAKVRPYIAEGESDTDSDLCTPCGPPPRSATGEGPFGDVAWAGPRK
SMILES,activation [1],potentiation [2],potentiation [3],outcome [4],outcome [1],outcome [2],outcome [3]
Cc1[nH]c(=S)sc1Cc1ccc(F)cc1,286% (active),101% (active),300% (active),inactive,–,–,–
COc1ccc(C(=O)CC(=O)C(=O)Nc2ccccc2C(F)(F)F)cc1,–,38.5% (active),147% (active),inactive,inactive,–,–
CCC(C)c1ccccc1OCCCNC1CCCC1 (stereo not given),–,–,–,inactive,inactive,inactive,inactive
CCC1(c2ccccc2)NC(=S)N(c2ccc(C)c(C)c2)N1 (stereo not given),542% (active),271% (active),572% (active),inactive,–,–,–
CCOC(=O)C(=Cc1cc(=O)c(OC)co1)C(=O)OCC,–,–,–,inactive,inactive,inactive,inactive
O=C(NC(=S)Nc1ccc2c(c1)OCCO2)c1ccco1,206% (active),108% (active),260% (active),inactive,–,–,–
Cc1nc(SCC(=O)NCC2CCCO2)c2c3c(sc2n1)CCCC3 (stereo not given),158% (active),55% (active),197% (active),inactive,–,–,–
Cc1ccc(C)c(N2CCN(C(=O)CCS(=O)(=O)c3ccc4c(c3)NC(=O)CO4)CC2)c1,–,–,–,inactive,inactive,inactive,inactive
Oc1c(N=Nc2ccccn2)ccc2ccccc12,182% (active),91.5% (active),168% (active),inactive,–,–,–
Cc1ccccc1NC1=NC(=S)N(c2ccccc2)C12CCCCC2,176% (active),26% (active),156% (active),inactive,–,–,–
O=C(COc1ccccc1F)Nc1c2c(nn1-c1ccccc1)CS(=O)(=O)C2,–,–,–,inactive,inactive,inactive,inactive
Cc1cccc(NC(=O)c2ccc(COc3ccccc3[N+](=O)[O-])o2)n1,–,–,–,inactive,inactive,inactive,inactive
O=C1CN(S(=O)(=O)c2ccccc2)CC(=O)N1CCc1ccccc1,–,–,–,inactive,inactive,inactive,inactive
CC(/C=N/n1c(C2CCCCC2)n[nH]c1=S)=C\c1ccccc1,–,270% (active),423% (active),inactive,inactive,–,–
CNC(C)C#Cc1ccc2sc3cccc(OC)c3c(=O)c2c1 (stereo not given),–,–,–,inactive,inactive,inactive,inactive
CCOc1ccc2[nH]c(=O)c(CN(Cc3ccc(C)cc3)C(=O)N3CCCC3)cc2c1,–,–,–,inactive,inactive,inactive,inactive
COc1ccc(N2CCN(C(=S)NC(=O)c3cccs3)CC2)c([N+](=O)[O-])c1,139% (active),74.5% (active),232% (active),inactive,–,–,–
CN(c1ccccc1)S(=O)(=O)c1ccc(NC(=O)c2nc(S(C)(=O)=O)ncc2Cl)cc1,–,–,–,inactive,inactive,inactive,inactive
Oc1c(Br)cc(Br)cc1C=NCc1ccc(F)cc1,153% (active),–,146% (active),inactive,–,inactive,–
CC(C)(C)c1ccc2c(c1)OC(C(=O)N/N=C\c1ccccn1)CO2 (stereo not given),–,–,–,inactive,inactive,inactive,inactive

SMILES,activation [1],potentiation [2],potentiation [3],outcome [4],outcome [1],outcome [2],outcome [3]
c1ccc(-n2cnc3cc(NCc4cccs4)ccc32)cc1,–,–,–,inactive,inactive,inactive,inactive
CO/N=C/CC(=O)Nc1ccc(F)cc1F,–,–,–,inactive,inactive,inactive,inactive
CCCCN1C=CC(=C2C(=O)c3ccccc3C2=O)C=C1,–,–,–,inactive,inactive,inactive,inactive
Cc1nn(C)c(C(=O)NC(=S)Nc2ccccc2Br)c1Cl,232% (active),96% (active),254% (active),inactive,–,–,–
Cc1ccc(-c2noc(CCC(=O)Nc3ccccc3N3CCN(C)CC3)n2)cc1,–,–,–,inactive,inactive,inactive,inactive
COc1cc(C(=O)NC(=S)N(CCc2ccccc2)CCc2ccccc2)cc(OC)c1OC,198% (active),104% (active),256% (active),inactive,–,–,–
ON/C=N/C(=S)Nc1ncc(C(F)(F)F)cc1Cl,264% (active),69% (active),218% (active),inactive,–,–,–
Fc1ccccc1C(c1nnnn1C1CCCC1)N1CCN(Cc2ccccc2)CC1 (stereo not given),–,–,–,inactive,inactive,inactive,inactive
c1csc(-c2csc3ncnc(NCCCN4CCOCC4)c23)c1,–,–,–,inactive,inactive,inactive,inactive
CCOC(=O)c1sc(NC(=O)c2ccncc2)nc1C,161% (active),54% (active),166% (active),inactive,–,–,–
COc1ccccc1CNCc1cccc(Oc2ccccc2)c1,–,–,–,inactive,inactive,inactive,inactive
CNC(=S)N/N=C/c1cc(Br)cc(Br)c1O,168% (active),–,–,inactive,–,inactive,inactive
Cc1cc(C)c2nc(NC(=O)c3cc(C)on3)sc2c1,174% (active),36% (active),166% (active),inactive,–,–,–
Cc1ccc2cccnc2c1NC(=S)NC(=O)c1ccccc1,–,–,–,inactive,inactive,inactive,inactive
CC(=O)/C=C1/C(=O)Nc2ccccc21,167% (active),63.5% (active),188% (active),inactive,–,–,–
Cc1cc(C(=O)N2CCCC(N3CCN(c4cccc(Cl)c4)CC3)C2)n(C)n1 (stereo not given),–,–,–,inactive,inactive,inactive,inactive
Fc1cccc2sc(Nc3nnc(-c4ccccc4)o3)nc12,531% (active),198% (active),481% (active),inactive,–,–,–
CC(C)OC(=O)c1c(NS(=O)(=O)c2ccccc2)sc2c1CCCC2,262% (active),126% (active),338% (active),inactive,–,–,–
S=c1sc2c(Cl)ncnc2n1-c1ccccc1,302% (active),146% (active),364% (active),inactive,–,–,–
COc1ccc(NC(=O)C(=O)NNC(=O)c2ccc(Cl)cc2Cl)cc1,412% (active),200% (active),492% (active),inactive,–,–,–

SMILES,activation [1],potentiation [2],potentiation [3],outcome [4],outcome [1],outcome [2],outcome [3]
Cc1ccc(Cl)cc1NC(=S)N/N=C/c1cccc2ccccc12,–,32% (active),–,inactive,inactive,–,inactive
C/C(=N\NC(=O)c1cccc(F)c1)c1ccc(Br)s1,–,–,–,inactive,inactive,inactive,inactive
CCOC(=O)c1cnc2c(C(=O)OC)cccc2c1NCCN1CCOCC1,–,–,–,inactive,inactive,inactive,inactive
Cc1ccc(-c2csc(NC(=S)NC(=O)c3ccco3)n2)cc1,180% (active),71% (active),164% (active),inactive,–,–,–
O=C(CSc1ncnc2c1cnn2-c1ccc(F)cc1)NC1CCCC1,–,–,–,inactive,inactive,inactive,inactive
Cn1c(=S)[nH]c2scc(-c3cccs3)c2c1=O,524% (active),218% (active),500% (active),inactive,–,–,–
CCN(CC(=O)Nc1ccc(OC)cc1)C(=O)CSCC(=O)Nc1ccc(C)cc1,–,–,–,inactive,inactive,inactive,inactive
CC(C)CC(=O)NC(=S)Nc1nc(-c2ccccc2)cs1,284% (active),152% (active),316% (active),inactive,–,–,–
Cc1ccc(C(=O)N/N=C(/CC(=O)c2cccs2)C(F)(F)F)cc1,234% (active),66.5% (active),246% (active),inactive,–,–,–
O=C(CCC(=O)N1CCOc2ccc(Cl)cc21)NCCCN1CCN(c2ccccc2F)CC1,–,–,–,inactive,inactive,inactive,inactive
O=C(Nc1nccs1)c1ccc(-c2ccc(F)c(Cl)c2)o1,–,–,–,inactive,inactive,inactive,inactive
CCCCN1CNC(=S)N(c2ccccc2OCC)C1,–,–,–,inactive,inactive,inactive,inactive
CC(C)(C)NC(=O)C(=O)NNC(=O)COc1ccc(Br)cc1,227% (active),53% (active),215% (active),inactive,–,–,–
COc1cccc2sc(NNC(=O)c3nc4ccccc4s3)nc12,300% (active),191% (active),420% (active),inactive,–,–,–
O=S(=O)(c1cc(F)cc(F)c1)N1CCN(c2ncccn2)CC1,–,–,–,inactive,inactive,inactive,inactive
CS(=O)(=O)N1CCN(Cc2ccc(C(F)(F)F)cc2)CC1,–,–,–,inactive,inactive,inactive,inactive
COc1ccc(C(=O)c2ccc(OC)c(N)c2)cc1N,162% (active),38.5% (active),178% (active),inactive,–,–,–
COc1ccc(C(=O)CSc2nnc(CNC(=O)c3ccc(OC)cc3)n2C)cc1,–,21% (active),–,inactive,inactive,–,inactive
Cc1cc(C)n(CC(=O)N2CCCC(N3CCN(c4ccccc4C)CC3)C2)n1 (stereo not given),174% (active),79% (active),206% (active),inactive,–,–,–
O=c1c2cccnc2[nH]c(=S)n1CCC1=CCCCC1,258% (active),64% (active),229% (active),inactive,–,–,–
